Format in all cases: cell-based
The target in series [1] is T1, Kir3.1/Kir3.4 (Homo sapiens) (UniProt P48549+P48544). The experiment in a line: Inhibition of GIRK-1/4 channel (unknown origin) expressed in HEK293 cells at 1 uM by automated patch clamp method relative to control. In outline:
(§1)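 HEK-293 cells stably expressing GIRK1/4 (Kir3.1/3.4) K+ channels; whole-cell currents recorded by automated patch clamp. Compounds screened at 1 and 10 μM, two or three cells per condition. Current values corrected using the current measured in K+-free external solution as baseline. Inhibition expressed as % of GIRK current; mean ± SEM, n = 2–3.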
A general note: Patch clamp records ionic current or voltage across a cell membrane.

Series [2] concerns the target T2, hERG (KCNH2) (Homo sapiens, UniProt Q12809). The experiment in a line: Inhibition of human ERG expressed in HEK293 cells at 10 uM by automated patch clamp method relative to control. The conditions noted are these: HEK293 cells that express hERG.
The target of series [3] is T1, Kir3.1/Kir3.4 (Homo sapiens). The experiment in a line: (§2) Inhibition of GIRK-1/4 channel (unknown origin) expressed in HEK293 cells by automated patch clamp method. In outline: (§3)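 Whole-cell currents by automated patch clamp in HEK-293 cells stably expressing GIRK1/4 (Kir3.1/3.4). Screening at 1 and 10 μM on two or three cells. Concentration-response at four concentrations (0.3, 1, 3, 10 μM) on five or six cells, used for IC50. Currents corrected to the K+-free external solution as baseline. Means ± SEM.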

The target of series [4] is T3, Kir3.1/Kir3.4 (Homo sapiens, UniProt P48544+P48549).
T3 sequence (P48549 whole entry): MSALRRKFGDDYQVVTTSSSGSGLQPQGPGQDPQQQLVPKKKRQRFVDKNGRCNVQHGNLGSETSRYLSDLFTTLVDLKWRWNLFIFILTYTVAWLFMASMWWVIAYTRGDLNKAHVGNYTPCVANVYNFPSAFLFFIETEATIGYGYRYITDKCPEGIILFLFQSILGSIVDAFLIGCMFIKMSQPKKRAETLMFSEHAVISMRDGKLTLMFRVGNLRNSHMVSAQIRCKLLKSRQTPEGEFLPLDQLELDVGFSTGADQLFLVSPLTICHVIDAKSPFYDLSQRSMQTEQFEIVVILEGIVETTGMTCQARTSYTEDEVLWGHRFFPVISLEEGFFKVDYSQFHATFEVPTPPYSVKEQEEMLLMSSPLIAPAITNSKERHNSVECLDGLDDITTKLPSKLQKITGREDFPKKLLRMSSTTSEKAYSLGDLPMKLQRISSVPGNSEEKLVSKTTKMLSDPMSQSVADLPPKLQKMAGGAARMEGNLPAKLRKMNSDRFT
T3 sequence (P48544 whole entry): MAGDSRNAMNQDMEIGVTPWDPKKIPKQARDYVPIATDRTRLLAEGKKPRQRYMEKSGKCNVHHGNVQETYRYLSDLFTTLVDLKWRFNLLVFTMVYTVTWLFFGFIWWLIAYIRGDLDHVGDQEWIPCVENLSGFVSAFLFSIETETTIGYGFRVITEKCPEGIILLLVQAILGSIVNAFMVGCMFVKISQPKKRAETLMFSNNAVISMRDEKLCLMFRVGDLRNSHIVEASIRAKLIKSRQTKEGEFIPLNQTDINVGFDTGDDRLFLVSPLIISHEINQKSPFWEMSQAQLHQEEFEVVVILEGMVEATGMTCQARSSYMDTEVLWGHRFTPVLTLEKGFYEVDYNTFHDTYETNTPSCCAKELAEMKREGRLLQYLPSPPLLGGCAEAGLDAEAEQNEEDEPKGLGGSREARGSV
The series is described as §2. In short, it runs like this:
as §3

In series [5] the target is T1, Kir3.1/Kir3.4 (Homo sapiens). The experiment in a line: Inhibition of GIRK-1/4 channel (unknown origin) expressed in HEK293 cells at 10 uM by automated patch clamp method relative to control. In short, it runs like this: as §1
Series [6] deals with T2, hERG (KCNH2). The experiment in a line: Inhibition of human ERG expressed in HEK293 cells at 1 uM by automated patch clamp method relative to control. The conditions noted are these: HEK293 cells that express hERG. In outline:
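Automated whole-cell patch clamp in HEK-293 cells stably transfected with hERG (Kv11.1) cDNA. Increasing concentrations (1 and 10 μM) applied, two cells each. Current amplitude inhibition expressed as %, means ± SEM. 10 μM amitriptyline used as reference blocker.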

The source of these data is ChEMBL document CHEMBL4266051, “Diterpenoids from Euphorbia dulcis with Potassium Ion Channel Inhibitory Activity with Selective G Protein-Activated Inwardly Rectifying Ion Channel (GIRK) Blocking Effect” (J Nat Prod, 2018).

For orientation: inhibition means how much of the control response was suppressed. Broadly, the IC50 is the point on the concentration scale where inhibition reaches its midpoint.

T2 sequence (Q12809 whole entry): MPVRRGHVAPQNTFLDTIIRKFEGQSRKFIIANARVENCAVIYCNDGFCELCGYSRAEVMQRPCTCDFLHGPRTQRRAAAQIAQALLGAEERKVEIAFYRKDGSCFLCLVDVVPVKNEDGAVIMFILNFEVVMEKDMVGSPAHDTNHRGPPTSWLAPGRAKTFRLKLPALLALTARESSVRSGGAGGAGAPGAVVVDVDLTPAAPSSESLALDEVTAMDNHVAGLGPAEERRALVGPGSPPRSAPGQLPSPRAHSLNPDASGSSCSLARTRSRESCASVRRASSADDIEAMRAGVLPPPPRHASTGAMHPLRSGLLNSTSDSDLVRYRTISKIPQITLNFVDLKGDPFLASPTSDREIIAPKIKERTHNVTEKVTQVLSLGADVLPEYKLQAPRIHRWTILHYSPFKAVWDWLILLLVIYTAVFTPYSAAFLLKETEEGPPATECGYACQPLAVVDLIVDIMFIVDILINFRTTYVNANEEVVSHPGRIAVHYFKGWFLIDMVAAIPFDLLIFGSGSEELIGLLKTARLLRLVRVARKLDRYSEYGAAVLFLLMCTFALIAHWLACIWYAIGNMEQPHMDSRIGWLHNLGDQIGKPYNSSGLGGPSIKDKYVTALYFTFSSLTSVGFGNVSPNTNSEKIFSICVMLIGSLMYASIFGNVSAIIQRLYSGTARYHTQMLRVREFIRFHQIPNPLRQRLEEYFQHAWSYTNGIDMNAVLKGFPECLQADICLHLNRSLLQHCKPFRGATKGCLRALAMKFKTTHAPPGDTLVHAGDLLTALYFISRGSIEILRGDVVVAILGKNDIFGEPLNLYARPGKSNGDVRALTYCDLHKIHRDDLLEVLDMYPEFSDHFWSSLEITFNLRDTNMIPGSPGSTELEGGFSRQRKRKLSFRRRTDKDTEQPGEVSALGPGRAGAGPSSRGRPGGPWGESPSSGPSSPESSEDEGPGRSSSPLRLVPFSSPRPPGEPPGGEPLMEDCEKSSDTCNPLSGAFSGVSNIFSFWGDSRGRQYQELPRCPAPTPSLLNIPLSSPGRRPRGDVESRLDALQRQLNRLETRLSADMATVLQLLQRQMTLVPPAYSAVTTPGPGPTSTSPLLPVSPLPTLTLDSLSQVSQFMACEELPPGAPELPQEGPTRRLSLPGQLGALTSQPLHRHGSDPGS

Turning to `C/C=C(/C)C(=O)OCC1(C)[C@H]2[C@@H]3C=C(C)[C@@H](O)[C@]4(O)[C@@H](OC(=O)/C(C)=C\C)C(C)=C[C@]4(C3=O)[C@H](C)C[C@H]21` (stereo partly specified), the inhibition in series [1] was 43.9%; in series [3] it was “Dose-dependent effect”; in series [5], 80.4%. This molecule showed an inhibition at 10 µM in series [2] of 55.4%. The molecule also had an IC50 in series [4] of 1450 nM. Further, in series [6], the inhibition at 1 µM was found to be 11.2%.

With `C/C=C(\C)C(=O)O[C@H]1/C(C)=C/[C@H]2[C@@H](OC(=O)c3ccccc3)[C@@H](C)C[C@]2(O)[C@@H](OC(C)=O)[C@@H](C)/C=C/C(C)(C)[C@H](OC(C)=O)[C@H]1OC(C)=O`, the inhibition in series [1] was 38.5%; in series [3] it was “Dose-dependent effect”; in series [5] it was 85%. This molecule also registered an inhibition at 10 µM in series [2] of 24.4%. The same molecule showed an IC50 in series [4] of 1600 nM. In series [6], this molecule gave an inhibition at 1 µM of 6.5%.

As for `CC(=O)O[C@@H]1C[C@@H](OC(C)=O)C(C)(C)/C=C/[C@H](C)[C@H](OC(C)=O)[C@@]2(O)C[C@H](C)[C@H](OC(=O)c3ccccc3)[C@@H]2/C=C/1C` [EUPHORNIN], the inhibition in series [1] was 31.1%; in series [3] it was “Dose-dependent effect”; in series [5] it was 78.7%. The same molecule yielded an inhibition at 10 µM in series [2] of 19%. Moreover, the IC50 in series [4] is 2630 nM. The molecule also returned an inhibition at 1 µM in series [6] of 3.3%.

For `C/C=C(/C)C(=O)O[C@H]1C(C)=C[C@@]23C(=O)[C@@H](C=C(C)[C@@H](O)[C@]12O)[C@H]1[C@@H](C[C@H]3C)C1(C)C`, the inhibition in series [1] was 23.8%; in series [3], “Dose-dependent effect”; in series [5] it was 52.3%. The molecule further showed an inhibition at 10 µM in series [2] of 7.9%. The IC50 in series [4] was 12100 nM. In series [6], this molecule yielded an inhibition at 1 µM of 1.8%.

Consider `CC(=O)O[C@H]1/C(C)=C/[C@H]2[C@@H](OC(=O)c3ccccc3)[C@@H](C)C[C@]2(O)[C@@H](OC(C)=O)[C@@H](C)/C=C/C(C)(C)[C@H](O)[C@H]1O`, for which the inhibition was determined as 11.2% in series [1] and 23.5% in series [5].

With `CC(=O)O[C@@H]1[C@@H](OC(C)=O)C(C)(C)/C=C/[C@H](C)[C@H](OC(C)=O)[C@@]2(O)C[C@H](C)[C@H](OC(=O)c3ccccc3)[C@@H]2/C=C(\C)[C@@H]1O`, the inhibition in series [1] stood at 16.8%; in series [5], 66.6%.

With `CC(=O)O[C@H]1[C@@H](C)/C=C/C(C)(C)[C@H](O)[C@@H](O)[C@@H](O)/C(C)=C/[C@H]2[C@@H](OC(=O)c3ccccc3)[C@@H](C)C[C@@]21O`, the inhibition in series [1] turned out to be 15.7%; in series [5], 25.7%.

Turning to `C=C1CC[C@@H](OC(=O)/C=C/c2ccccc2)C(C)(C)/C=C/[C@H](C)C(=O)[C@@]2(O)C[C@H](C)[C@H](OC(=O)/C=C/c3ccccc3)[C@@H]2[C@H]1OC(C)=O`, the inhibition in series [1] was determined as 22.2%; in series [5], 23.7%.

Take `C/C=C(\C)C(=O)O[C@H]1[C@@H](C)/C=C/C(C)(C)[C@H](OC(C)=O)[C@@H](OC(C)=O)[C@@H](O)/C(C)=C/[C@H]2[C@@H](OC(=O)c3ccccc3)[C@@H](C)C[C@@]21O`: the inhibition came out at 15.3% in series [1] and 60.8% in series [5].

For `C/C=C(\C)C(=O)O[C@H]1/C(C)=C/[C@H]2[C@@H](OC(=O)c3ccccc3)[C@@H](C)C[C@]2(O)[C@@H](OC(=O)/C(C)=C/C)[C@@H](C)/C=C/C(C)(C)[C@H](OC(C)=O)[C@H]1OC(C)=O`, the inhibition was 23.5% in series [1] and 35.7% in series [5].

Regarding `C/C=C(/C)C(=O)OCC1(C)[C@H]2[C@@H]3C=C(COC(C)=O)[C@@H](O)[C@]4(O)[C@@H](OC(=O)/C(C)=C\C)C(C)=C[C@]4(C3=O)[C@H](C)C[C@H]21` (stereo partly specified), the inhibition was 16.4% in series [1] and 45.1% in series [5].

For `CC(=O)OCC(=O)O[C@@H]1[C@H]2[C@@H](OC(=O)c3ccccc3)[C@@H](C)C[C@]2(O)[C@@H](OC(C)=O)[C@]2(C)C[C@@]1(OC(C)=O)C[C@H]1C(=O)C(C)(C)C[C@@H]12`, the inhibition is 17.7% in series [1] and 28.6% in series [5].

Consider `CCCNCC(O)COc1ccccc1C(=O)CCc1ccccc1` (stereo unspecified), for which, in series [1], the inhibition fell in the range of 60.6 to 94.2%.

Consider `C/C=C(\C)C(=O)O[C@@H]1C[C@@H](OC(C)=O)C(C)(C)/C=C/[C@H](C)[C@H](OC(C)=O)[C@@]2(O)C[C@H](C)[C@H](OC(=O)c3ccccc3)[C@@H]2/C=C/1C`, for which the inhibition in series [1] was 35.5%; in series [3], “Dose-dependent effect”; in series [5], 88.7%. Moreover, in series [2], the inhibition at 10 µM was determined as 24.9%. The same molecule came in with a concentration for half-maximal inhibition (IC50) in series [4] of 1310 nM. Also, the inhibition at 1 µM in series [6] came to 10.8%.

Consider `CC(=O)O[C@@H]1[C@@H](O)[C@@H](OC(C)=O)/C(C)=C/[C@H]2[C@@H](OC(=O)c3ccccc3)[C@@H](C)C[C@]2(O)[C@@H](OC(C)=O)[C@@H](C)/C=C/C1(C)C`, for which the inhibition amounted to 16% in series [1] and 26.8% in series [5].

For `CC(=O)O[C@@H]1[C@@H](OC(C)=O)C(C)(C)/C=C/[C@H](C)[C@H](O)[C@@]2(OC(C)=O)C[C@H](C)[C@H](OC(=O)c3ccccc3)[C@@H]2/C=C(\C)[C@@H]1OC(C)=O`, the inhibition was 27.2% in series [1], “Dose-dependent effect” in series [3] and 66% in series [5]. Besides, the inhibition at 10 µM in series [2] came to 22.7%. The half-maximal inhibitory concentration (IC50) in series [4] was determined as 3400 nM. In series [6], the inhibition at 1 µM amounted to 11.2%.

With `CC(=O)O[C@@H]1[C@@H](OC(C)=O)C(C)(C)/C=C/[C@H](C)[C@H](OC(C)=O)[C@@]2(O)C[C@H](C)[C@H](OC(=O)c3ccccc3)[C@@H]2/C=C(\C)[C@@H]1OC(C)=O`, the inhibition in series [1] is 33.8%; in series [3] it was “Dose-dependent effect”; in series [5], 83.4%. The molecule further registered an inhibition at 10 µM in series [2] of 24%. The molecule further showed an IC50 in series [4] of 1690 nM. This molecule also displayed an inhibition at 1 µM in series [6] of 13.2%.
